This data set in a line: Toxicity liver stage against HepG2, at 10uM. Type of data set: cell-based. Details: test concentration 10 uM, cell line HepG2-A16-CD81EGFP. Conditions: human, HepG2-A16-CD81EGFP cells; read-out: INHIBITION
The method in brief: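 Uninfected HepG2-A16-CD81EGFP cells, 3 × 10^3 per well, 1536-well, plated on prespotted compound at 10 μM final, parasite-free screening media added to match infected plates; puromycin 10 μM positive, DMSO 0.5% negative; run in parallel with 48 h PbLuc assay at 37 °C, 5% CO2; viability by CellTiter-Glo luminescence, normalized to controls.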

Among the data in ChEMBL document CHEMBL4513216, “Probing the Open Global Health Chemical Diversity Library for Multistage-Active Starting Points for Next-Generation Antimalarials” (ACS Infect Dis, 2020) are cytotoxicity values, retold here.

Consider `c1cnc(NCc2ncn3c2CN(Cc2cccnc2)CCC3)nc1`, for which the cytotoxicity at 10 µM was -8.81%.

On to `Cn1cc(CN2CC[C@H]3C[C@H](c4nc(C5CC5)cs4)O[C@@H]3C2)cn1`, for which the cytotoxicity at 10 µM was -6.78%.

For `Cn1[nH]c(C2CCC2)c(-c2ccc3c(c2)OCO3)c1=N`, the cytotoxicity at 10 µM was -42.3%.

`CCO[C@H]1CN(C)C[C@@H]1NC(=O)c1cc(C)nc2c(C)c(C)ccc12`: the cytotoxicity at 10 µM was 1.64%.

As to `NC(=O)CSCC(=O)NC1(c2cccc(Br)c2)CC1`, the cytotoxicity at 10 µM was -13.9%.

Turning to `C[S+]([O-])CCNC(=O)N1CCN(c2cc(F)ccc2F)CC1` (stereo unspecified), the cytotoxicity at 10 µM is -13.4%.

Take `CCCc1nc(CN2CCCCC2Cn2cncn2)cs1` (stereo unspecified): the cytotoxicity at 10 µM was -5.61%.

As for `CC(C)(C(=O)NCC1CC1)c1ccccc1F`, the cytotoxicity at 10 µM was -5.47%.

For the compound `Cc1nc(-c2cccnc2)ncc1C(=O)N1CCC(C(C)N(C)C)CC1` (stereo unspecified), the cytotoxicity at 10 µM was -1.8%.

Turning to `O=c1[nH]c(COc2cccc(F)c2)nc2c1CCNC2`, the cytotoxicity at 10 µM came to 10.1%.

Consider `COCC1CCCCN1C(=O)c1cc(-c2cccc(OC)c2)n[nH]1` (stereo unspecified), for which the cytotoxicity at 10 µM stood at 9.34%.

On to `CC(C)CCN(C)Cc1ccccc1-c1nc(C(C)C)cc(=O)[nH]1`, for which the cytotoxicity at 10 µM was determined as 5.46%.

For `CC(C)[C@@H]1CN(C2CCN(Cc3ccccc3)CC2)C[C@H]1NS(C)(=O)=O`, the cytotoxicity at 10 µM is -10.7%.

Turning to `O=C(NCC1CCC2(CCNCC2)O1)C1CC1` (stereo unspecified), the cytotoxicity at 10 µM was -5.01%.

`CCOc1ccc(Oc2cc(N)ccn2)cc1`: the cytotoxicity at 10 µM is 2.9%.

For `CCN1CCC2(COCc3c(C)nc(N4CCOCC4)nc32)C1` (stereo unspecified), the cytotoxicity at 10 µM was -141%.

Turning to `CCC(NC(=O)CC(F)(F)F)c1ccccc1OCC(=O)N1CCCC1` (stereo unspecified), the cytotoxicity at 10 µM was 0.145%.

In the case of `Cc1cc(C(=O)N(C)C)nc(C2(C)CCCN2c2ccnc(C)n2)n1` (stereo unspecified), the cytotoxicity at 10 µM is -7.49%.

In the case of `CC(=O)N1CC(C(=O)NCCc2ncc(C)s2)C1`, the cytotoxicity at 10 µM is -1.33%.

As for `O=C([C@H]1COC[C@H]2CN(C3CCCC3)C[C@H]21)N1CCCO1`, the cytotoxicity at 10 µM is 2.14%.

Consider `CCN(Cc1ccc(C#N)cc1F)C(=O)CN(C)CC(N)=O`, for which the cytotoxicity at 10 µM is 7.52%.

Turning to `CCN(C(=O)Cn1cc(Cl)cn1)c1ccccc1`, the cytotoxicity at 10 µM was -8.01%.

In the case of `COCC1CC2(CCN(Cc3ccc(OC)cc3)CC2)CN1C(C)C` (stereo unspecified), the cytotoxicity at 10 µM was -3.68%.

As for `Cc1ncnc2c1CCN(C(=O)c1cccc(F)c1)CC2`, the cytotoxicity at 10 µM stood at 8.27%.

`Cn1ncc2c(N3CCC(CC(=O)N4CCCC4)CC3)ncnc21`: the cytotoxicity at 10 µM worked out at 4.19%.

`Cc1ccccc1C1(CNC(=O)c2cccc(S(C)(=O)=O)c2)CC1`: the cytotoxicity at 10 µM was -0.185%.

Consider `COc1ccc(OC)c(-n2c(COC(C)C)n[nH]c2=O)c1`, for which the cytotoxicity at 10 µM was 7.78%.

On to `O=C(Cc1cccnc1)N1CC(Cc2nccc3cc[nH]c23)C1`, for which the cytotoxicity at 10 µM was 4.87%.

On to `COc1ccc2c(c1)CC(C1CCOCC1)N(C(=O)c1ccnn1C)C2` (stereo unspecified), for which the cytotoxicity at 10 µM was -0.516%.

Take `Cc1nc(C2CCCN2CC(=O)NCCOc2ccccc2)no1` (stereo unspecified): the cytotoxicity at 10 µM is -6.54%.

In the case of `O=C(NCC1CC1)[C@H]1CN(Cc2nccs2)C[C@H]2OCC[C@@H]12`, the cytotoxicity at 10 µM is -109%.

With `Cc1nc(C2CCN(S(=O)(=O)c3ccc4c(c3)CCC4)CC2)n[nH]1`, the cytotoxicity at 10 µM is -1.24%.

Consider `CCOc1ncnc2c1CCN(S(=O)(=O)CC)CC2`, for which the cytotoxicity at 10 µM came out at 3.79%.

`CCOc1cccc(CNc2cccc(C(=O)OC)c2)c1O`: the cytotoxicity at 10 µM amounted to 7.36%.

For `CCN1CCN(C2CCN(Cc3nnc(C4CC4)o3)CC2)C1=O`, the cytotoxicity at 10 µM came to 1.75%.

Turning to `COc1ccccc1N1CCCC(Nc2ncccn2)C1=O` (stereo unspecified), the cytotoxicity at 10 µM was found to be 4.96%.

Consider `CCN1CCc2[nH]cnc2C12CCN(c1ccc(Cl)c(C(=O)O)n1)CC2`, for which the cytotoxicity at 10 µM is 2.74%.

With `Cc1nc(Nc2nncs2)cc(C2CCCN2)n1` (stereo unspecified), the cytotoxicity at 10 µM is -1.03%.

In the case of `Cc1nn(C)c(Cl)c1C1CCCN1C(=O)c1ccc2nncn2c1` (stereo unspecified), the cytotoxicity at 10 µM is -10.2%.

Turning to `CN(Cc1cccnc1)Cc1cncc2c1CCN(Cc1ccoc1)C2`, the cytotoxicity at 10 µM was -100%.

For the compound `Cc1cnn(CCNCc2ccc(C#N)cc2F)c1`, the cytotoxicity at 10 µM is -2.73%.

For `CC(C)NC(=O)CN1CCC(c2cccc(F)c2)C1` (stereo unspecified), the cytotoxicity at 10 µM worked out at 0.103%.

Take `CCOC(=O)C1CCN(C(=O)Cc2c(C)nc(C)[nH]c2=O)CC1`: the cytotoxicity at 10 µM amounted to 16.6%.

As to `O=C(C(NCc1cccc(F)c1F)c1ccccc1)N1CCOCC1` (stereo unspecified), the cytotoxicity at 10 µM was determined as 8.61%.

As to `CC(C)=CCN1CC2(CCN(Cc3c(F)cccc3F)CC2)CC1=O`, the cytotoxicity at 10 µM was -17%.

Regarding `O=C(NCC(O)c1ccc(F)cc1F)c1cccnc1O` (stereo unspecified), the cytotoxicity at 10 µM was 7.58%.

For the compound `CN(C)c1ncc(I)c(C2CCCCN2S(C)(=O)=O)n1` (stereo unspecified), the cytotoxicity at 10 µM was found to be 5.09%.

On to `Cc1cn(CC(=O)NCC(=O)NC2CC2)c2ccccc12`, for which the cytotoxicity at 10 µM is -0.966%.

With `COc1ccc(C(C)NS(=O)(=O)c2ccc3c(c2)CCC(=O)N3)cc1F` (stereo unspecified), the cytotoxicity at 10 µM was -49.7%.

With `CC(=O)N1CC[C@H]2OCC[C@@]2(C(=O)NCc2cnc(C)cn2)C1`, the cytotoxicity at 10 µM was -106%.

`c1ccc(OCCNc2ncnc3sc4c(c23)CCNC4)cc1`: the cytotoxicity at 10 µM stood at 45.4%.

As for `CC(C)c1n[nH]c(C2CN(CCCS(C)(=O)=O)CCO2)n1` (stereo unspecified), the cytotoxicity at 10 µM is -11.9%.

As for `Cc1nc(CN2C[C@@H]3CN(C(=O)c4cnccn4)C[C@@H]3C2=O)cs1`, the cytotoxicity at 10 µM was -74.5%.

For `CN(C1CCCN(c2ccccn2)C1)S(C)(=O)=O` (stereo unspecified), the cytotoxicity at 10 µM was determined as 1.07%.

Regarding `O=C(c1nc(N2CCCC2)ncc1Cl)N1CCN(Cc2ccsc2)CC1`, the cytotoxicity at 10 µM was -56%.

Turning to `COCc1nc(-c2ccnc(N3CCNCC3)n2)no1`, the cytotoxicity at 10 µM was 12.5%.

On to `Cn1ccc(CN2CCC(Cc3ccccc3)CC2)cc1=O`, for which the cytotoxicity at 10 µM is 1.78%.

For `CN1CCN(C(=O)c2cnn(-c3ccccc3Cl)c2)CC1`, the cytotoxicity at 10 µM was -5.51%.

In the case of `O=C(COCCc1ccccc1)N1CCCC(n2cccn2)C1` (stereo unspecified), the cytotoxicity at 10 µM was -3.42%.

Regarding `C1CC(CN2C[C@@H]3C[C@@H](c4nnc(C5CC5)o4)O[C@@H]3C2)CCO1`, the cytotoxicity at 10 µM was 6.58%.

For the compound `COCc1nc(C(=O)NS(=O)(=O)c2cc(F)ccc2F)cs1`, the cytotoxicity at 10 µM is -2.22%.

Turning to `Cc1cccn2c(CNC(C)CCn3cccn3)cnc12` (stereo unspecified), the cytotoxicity at 10 µM was determined as 21.6%.

On to `CC(C)(C)CN1CC[C@H](c2nnc(Cc3c[nH]c4ccccc34)o2)C1`, for which the cytotoxicity at 10 µM was -3.9%.

As to `Cc1ccc2c(n1)N(CCn1cccn1)CCN(C(=O)NC(C)C)C2`, the cytotoxicity at 10 µM was 13.3%.

Consider `O=C(CS(=O)(=O)C1CCCC1)NC1CCc2nccn2C1` (stereo unspecified), for which the cytotoxicity at 10 µM was -17%.

Consider `O=C(C1CCOCC1)N(CCc1ccccc1)C1CCOC1` (stereo unspecified), for which the cytotoxicity at 10 µM came to 4.77%.

`CC(=O)N1CC2(CCN(C(=O)C3CC3)CC2)c2cc(C)ccc21`: the cytotoxicity at 10 µM amounted to 9.94%.

For `CC(NC(=O)NC1CCN(Cc2ccncc2)CC1)c1ccc(F)cc1` (stereo unspecified), the cytotoxicity at 10 µM came to 7.9%.

For `CC(C)CC(=O)N1CCC2(CC1)[C@@H]1CN(C(=O)N(C)C)C[C@@H]1C(=O)N2C`, the cytotoxicity at 10 µM was found to be 4.85%.

For the compound `CCOc1ccccc1-c1noc(CN2CC(n3cccn3)C2)n1`, the cytotoxicity at 10 µM is -2.79%.

As for `c1csc(CN2CC3(CCN(Cc4ccsc4)C3)C2)n1`, the cytotoxicity at 10 µM is -2.65%.

For `CN(C)C(=O)COCc1cncc2c1CCN(Cc1cnn(C)c1)C2`, the cytotoxicity at 10 µM is -3.48%.

For `CC(C)N1CCC(C(=O)N[C@H](C(=O)O)c2cccc(F)c2F)CC1`, the cytotoxicity at 10 µM turned out to be 2.59%.

Take `O=C(NCCCNc1ccc(C(F)(F)F)cn1)c1ccc(F)cc1`: the cytotoxicity at 10 µM is -8.72%.

For the compound `CNc1ncc(C(=O)N2CCC(CCc3ccccc3)CC2)cn1`, the cytotoxicity at 10 µM came to 13.1%.

In the case of `CC(=O)NCCc1ncnn1-c1ccc(F)c(Cl)c1`, the cytotoxicity at 10 µM was -15%.

Consider `Cc1ccccc1CCC1CCCN(Cc2nnc(-c3ccco3)o2)C1` (stereo unspecified), for which the cytotoxicity at 10 µM is -116%.

Take `COC(=O)[C@H]1CN(C(=O)NC(C)C)CCN1C(=O)c1cccs1`: the cytotoxicity at 10 µM was -0.832%.

Turning to `Cc1noc(CNC2CCCN(Cc3noc(C4CC4)n3)C2)n1` (stereo unspecified), the cytotoxicity at 10 µM was -1.7%.

Turning to `COCC1CN(Cc2ccc(F)cc2)Cc2nnn(CC3CC3)c21` (stereo unspecified), the cytotoxicity at 10 µM was 3.4%.

In the case of `CN(C)c1ncc2c(O)nc(C3CCNCC3)cc2n1`, the cytotoxicity at 10 µM amounted to 13.3%.

In the case of `Cc1occc1C(=O)N1C[C@H](Oc2ccccn2)[C@H]2OCCC[C@H]21`, the cytotoxicity at 10 µM was -110%.

Consider `Cc1ccc(CNC2CCCN(Cc3noc(C4CC4)n3)C2)s1` (stereo unspecified), for which the cytotoxicity at 10 µM is -6.01%.

Consider `Cc1ccc(N2N=C(C(=O)N(C)Cc3ccco3)NCC2=O)cc1`, for which the cytotoxicity at 10 µM was 6.27%.

As to `CCS(=O)(=O)N1CCC2(CCN(Cc3nccs3)CC2)CC1`, the cytotoxicity at 10 µM was 7.13%.

Consider `Cc1nc(NCC2CC2)nc2c1COCC21CCN(C(=O)C(C)(C)C)C1` (stereo unspecified), for which the cytotoxicity at 10 µM is -77.8%.

For the compound `CC(=O)c1cc(CN2C[C@@H]3CC[C@H]2CN(S(C)(=O)=O)C3)cs1`, the cytotoxicity at 10 µM was found to be 8.35%.

With `CCn1cc(CNC(=O)CCn2ncc3c(Cl)cccc32)cn1`, the cytotoxicity at 10 µM worked out at 10.9%.

Regarding `O=C(NCCc1c[nH]cn1)C1CCCN(C2CCOCC2)C1` (stereo unspecified), the cytotoxicity at 10 µM amounted to 1.58%.

As for `CSCc1cccc(S(=O)(=O)N2CCCC2)c1`, the cytotoxicity at 10 µM was 8.49%.

With `CCn1c(CN2CCCC2)nnc1C1CCN(Cc2ccccn2)CC1`, the cytotoxicity at 10 µM worked out at 3.11%.

As to `Cc1cc(Nc2cnccn2)cc(C2CCCN2)n1` (stereo unspecified), the cytotoxicity at 10 µM came to 2.54%.

For `CCN(C)C(=O)c1ccc(N2CCC(Oc3cccc(F)c3)CC2)nc1`, the cytotoxicity at 10 µM is -23.7%.

Regarding `COc1ccc(N(C)C(=O)C2CN(C)CCO2)cc1F` (stereo unspecified), the cytotoxicity at 10 µM is -41.8%.

`CCc1nccn1CCNC1CCN(c2nc3ccc(Cl)cc3s2)CC1`: the cytotoxicity at 10 µM came to 28.8%.

On to `COc1cc2c(cc1OC)CN(C(C(=O)O)c1c(C)nn(C)c1C)CC2` (stereo unspecified), for which the cytotoxicity at 10 µM is -3.14%.
